Source: PubChem BioAssay (several laboratories)
NR2E3 ag-1 – agonists of human nuclear receptor NR2E3; Q9Y5X4; GST-NR2E3/biotin-RetCOR TR-FRET, 1536-well; inhibition of corepressor binding, % at 4.78 µM; 320,000 tested, 0.12% active; AID 2300;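 active = percent inhibition above the cutoff of mean plus 3 SD of all tested compounds, set per screening campaign, cut at about 20% in these data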
Target sequence (Q9Y5X4 whole entry, looked up): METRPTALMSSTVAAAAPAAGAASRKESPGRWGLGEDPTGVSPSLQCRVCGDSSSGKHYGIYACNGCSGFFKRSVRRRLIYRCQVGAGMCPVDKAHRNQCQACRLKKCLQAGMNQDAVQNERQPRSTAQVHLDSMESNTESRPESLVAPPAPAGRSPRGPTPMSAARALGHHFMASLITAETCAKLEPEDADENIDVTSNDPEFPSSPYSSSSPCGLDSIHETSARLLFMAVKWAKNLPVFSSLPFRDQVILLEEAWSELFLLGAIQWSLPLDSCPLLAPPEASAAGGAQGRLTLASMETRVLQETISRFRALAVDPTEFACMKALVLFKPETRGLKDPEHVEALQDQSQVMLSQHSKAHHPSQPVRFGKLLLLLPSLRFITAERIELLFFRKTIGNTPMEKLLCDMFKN
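System: GST-tagged NR2E3 plus biotinylated RetCOR corepressor; Amount: 1.35 nM GST-tagged NR2E3 final; Dosing: single nominal compound dose of 4.8 µM; Schedule: 5 h incubation at 4 °C; Technique: TR-FRET with europium anti-GST and streptavidin-D2, 340 nm excitation; Controls: biotin wells as high control, 0.6% DMSO wells as low control.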
Jurkat NFkB inh – lowers PMA/ionomycin-induced NF-kB signal in Jurkat cells; PMA/ionomycin-induced NF-kB luciferase reporter, luminescence; inhibition, % at 4 µM; 330,000 tested, 0.53% active; in the data active = inhibition above about 50%
GalR3 antagonist – blocks the human galanin receptor 3; O60755; HEK293 GalR3-CNG cAMP membrane potential fluorescence; galR3 body fused to GalR1 C-terminus; inhibition, % at 3 µM; 360,000 tested, 0.44% active; AID 651719;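 active = inhibition above the screen-wide average plus 3 SD, cut at about 13% in these data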;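 note: forskolin and galanin both at EC90 stimulate the cells; cAMP rise reported by CNG channel membrane potential dye signal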
Gli-Sufu antag – antagonists of Gli-Sufu signaling | Sufu-KO-LIGHT fibroblasts, Gli luciferase reporter luminescence | inhibition, % at 5 µM | 340,000 tested, 0.74% active | AID 588413;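 active = inhibition above about 55%, limit read from the data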
697 NFkB inh – inhibitors of the PMA/ionomycin-induced NF-kB reporter in 697 B cells; 697 B-cell NF-kB luciferase reporter, 16 h; inhibition, % at 4 µM; 330,000 tested, 0.33% active; in the data active = inhibition above about 35%
NR2E3 ag-2 – activates human NR2E3 receptor | Q9Y5X4 | CHO-S Gal4-NCOR/VP16-NR2E3 two-hybrid, luciferase | 360,000 tested, 0.35% active | inhibition of corepressor binding, % at 3.98 µM;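 active = inhibition above the mean of all tested compounds plus 3 SD, cut at about 70% in these data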;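 note: higher means lower luciferase signal from less NR2E3 corepressor binding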
Jurkat NFkB conf – inhibitors of the PMA/ionomycin-induced NF-kB reporter in Jurkat cells, retest; shares compounds with Jurkat NFkB inh; Jurkat NF-kB luciferase, 16 h; inhibition, % at 4 µM; 2,700 tested, 27% active;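 active = inhibition reaching about 45% at 4 µM in either replicate, limit read from the data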
Hits are given with their value; n = inactive; x = not tested or not shown. An excerpt weighted towards active compounds, which were near 1.8% of everything screened.

SMILES	NR2E3 ag-1	Jurkat NFkB inh	GalR3 antagonist	Gli-Sufu antag	697 NFkB inh	NR2E3 ag-2	Jurkat NFkB conf
CC(CNC(=O)[C@@H](Cc1ccccc1)NC(=O)[C@H]1O[C@@H](n2ccc(=O)[nH]c2=O)[C@H](O)[C@@H]1O)c1ccccc1 (some centres not stated)	x	x	n	x	x	x	x
Cn1cnc(S(=O)(=O)N2CCCCC2c2cc(C(=O)Nc3cccc(C#N)c3)no2)c1 (configuration not stated)	x	x	n	x	x	n	x
O=S(=O)(c1ccccc1)N1CCCc2nc(-c3ccc(Br)cc3)ccc21	x	x	n	x	x	x	x
Nc1ccn([C@@H]2O[C@H](C(=O)N[C@H](Cc3ccccc3)C(=O)Nc3ccc4scnc4c3)[C@@H](O)[C@H]2O)c(=O)n1	x	x	n	x	x	x	x
O=C(Nc1cccc(O)c1)c1cc(-c2cccs2)on1	n	n	n	n	n	n	n
CC(C)=CCC/C(C)=C/Cc1c(O)ccc(C(=O)/C=C/c2ccc(O)cc2)c1O	n	n	n	n	n	n	x
COc1ccc(C(=O)/C=C2/c3ccccc3CC(C)(C)N2C)cc1	n	61	n	n	n	n	n
O=C(c1ccc2ncsc2c1)N1CCN(c2cccc(C(F)(F)F)c2)CC1	x	55	n	n	n	n	n
CCn1c(/C=C/c2c[nH]c3ccccc23)nc2ccccc2c1=O	n	n	n	n	n	n	n
CCCc1nc2oc3cc(OC)ccc3c(=O)c2c(=O)n1Cc1ccco1	n	n	n	n	n	n	x
COCc1[nH]nc2c1C(c1ccc(OC)c(OC)c1)C(C#N)=C(N)O2 (configuration not stated)	n	n	n	n	n	n	x
COC(=O)CN=Cc1c(C)[nH]n(-c2ccccc2)c1=O	n	n	n	n	n	n	x
C[C@H]1CN(C(=O)OC(C)(C)C)CCN1c1ccc(N2CC[C@H](O)C2)c(C#N)c1	x	x	n	x	x	x	x
O=c1c(-c2ccc(O)cc2)coc2cc(O)cc(O)c12	n	n	n	n	n	n	x
CCOc1cc(CNCCCN2CCOCC2)cc(Br)c1OCC(=O)Nc1cccc(C(F)(F)F)c1	n	60	n	n	n	n	n
COC(=O)c1cc2c(c3c4cc(OC)ccc4n(S(=O)(=O)c4ccc(F)cc4)c13)C(=O)N(CC(C)C)C2	x	x	n	x	x	x	x
O=c1c2ccccc2oc2ccc(-c3ccc4[nH]ccc4c3)cc12	n	n	n	n	n	n	n
COc1cc(-c2cnc3c(NC=O)cc(-c4ccccc4)cn23)cc(OC)c1OC	x	x	n	x	x	n	x
Cc1nc(Nc2nc3c(c(=O)[nH]2)CCC3)nc2ccccc12	n	85	x	n	n	n	57
CC1C/C(=C/c2ccccn2)C(=O)/C(=C/c2ccccn2)C1 (configuration not stated)	n	91	x	n	n	n	n
CCN1C(=S)N[C@@H](CCc2ccccc2)C(C(=O)OC)=C1C	n	n	n	n	n	n	x
COC(=O)[C@]12C[C@H](CC(=O)N3CCOCC3)C(=O)N(Cc3ccc4c(c3)OCO4)C1=C[C@H](COCc1ccccc1)O[C@@H]2C	x	x	n	x	x	x	x
O=C(Cc1ccc(Cl)cc1)Nc1ccc(-c2cc3ccccc3oc2=O)c(Cl)c1	n	59	n	n	n	n	n
Cc1ccc2nc(SCC(=O)Nc3cc(C(F)(F)F)ccc3N3CCOCC3)[nH]c2c1	n	52	n	n	n	n	56
CC(C)c1ccc2nc(NC(=O)C3CC3)sc2c1	n	n	x	n	n	n	n
SMILES	NR2E3 ag-1	Jurkat NFkB inh	GalR3 antagonist	Gli-Sufu antag	697 NFkB inh	NR2E3 ag-2	Jurkat NFkB conf
COC(=O)CCn1nnc(-c2cccs2)n1	n	n	n	n	n	n	x
CCOc1ccccc1C1CC(=O)Nc2cc3c(cc21)OCCO3 (configuration not stated)	n	70	n	n	n	n	57
CC(CCC(=O)NN)C1CCC2C3CCC4CC(O)CCC4(C)C3CCC12C (configuration not stated)	x	x	n	n	x	n	x
Clc1ccc2nc(-c3ccc(Br)s3)cn2c1	n	n	n	n	n	n	n
Cc1ccc2nc(CN(C)C(=O)[C@H]3O[C@@H](n4cnc(C(N)=O)n4)[C@H](O)[C@@H]3O)[nH]c2c1	x	x	n	x	x	x	x
O=C(c1ccccc1)c1cnc(Nc2ccccc2Cl)s1	n	n	x	n	n	n	n
Cc1ccc(O)c(NC(=O)C2CC(c3cccc(Br)c3)=NO2)c1 (configuration not stated)	n	63	n	n	n	n	n
O=S(=O)(c1ccccc1)N1CCCc2nc(-c3ccccc3)ccc21	x	x	n	x	x	x	x
CCOC(=O)c1ccccc1NS(=O)(=O)c1ccc(OCC)cc1	n	62	n	n	n	n	n
COc1ccc(/C=N/NC(=O)c2ccc(CSc3nc(C)cc(C)n3)cc2)cc1O	n	n	n	n	n	n	x
O=C(CC1CCCC1)N[C@H](C(=O)N1CCC[C@H]1C(=O)NC1CCCC1)C1CCCCC1	x	x	n	x	x	x	x
COc1ccc(NC(=O)Nc2ccc3c(c2)C(=O)N([C@H](C)CO)C[C@H](C)[C@H](CN(C)C)OCCCC[C@@H](C)O3)cc1	x	x	n	x	x	x	x
CCCCCCN1CCN(C2CN(Cc3cn(Cc4ccc(C(F)(F)F)cc4)nn3)S(=O)(=O)C2)CC1 (configuration not stated)	x	x	n	x	x	x	x
COc1ccc2nc(C)cc(N/N=C/c3ccc(F)cc3)c2c1	n	98	n	n	n	n	89
CC1C(=O)C(C)(C)C(=O)OC1c1ccccc1 (configuration not stated)	n	n	n	n	n	n	x
O=C(Nc1ccc2ccccc2c1)c1cnccn1	n	n	n	n	n	n	n
CN1/C(=C\C(=O)Nc2ccc(Br)cc2)C(C)(C)c2ccccc21	n	n	n	n	n	n	x
COc1ccc(S(=O)(=O)Nc2ccc3c(c2)C(=O)N([C@H](C)CO)C[C@H](C)[C@@H](CN(C)S(=O)(=O)c2ccc(F)cc2)O3)cc1	x	n	n	n	n	n	x
COc1ccc(NC(=O)CSc2nc3ccccc3c3nc4ccccc4n23)cc1	n	x	n	n	x	n	x
CC(=O)c1ccc2c(c1)C1C=CCC1C(c1cc3c(cc1Br)OCO3)N2 (configuration not stated)	n	80	n	n	n	n	n
Cc1ccc2nc(SCC(=O)c3ccccc3)nc(=O)n2c1	n	n	n	n	n	n	n
COc1cc(-c2noc(C)c2/C=C/c2cccc([N+](=O)[O-])c2)cc(OC)c1OC	n	62	n	n	n	n	51
COc1ccc(-n2nnnc2-c2ccccc2)cc1	n	53	n	n	n	n	58
COC(=O)[C@]12C[C@H](CC(=O)NCC3CCCCC3)C(=O)N(Cc3ccc4c(c3)OCO4)C1=C[C@H](C(C)(C)C)O[C@@H]2C	x	x	n	x	x	x	x
CN(C)c1ccc(N=Nc2nc3ccccc3n2C)cc1	n	n	n	n	n	n	x
CCOC(=O)c1sc(N)c(C(=O)Nc2ccccc2OC)c1C	n	71	n	n	n	n	n
CN1CCN(c2ccc(NC(=O)c3ccc(Br)o3)cc2)CC1	n	n	n	n	n	n	x
CCOC(=O)N1CCN(c2c(NCc3ccc(F)cc3)c(=O)c2=O)CC1	n	61	n	n	n	n	n
